# High-throughput results from PubChem BioAssay.
# These entries were drawn from the full list.
# PGC1a acetyl up = raises PGC1a acetylation signal in U2OS cells. U2OS PGC1a acetylation AlphaScreen, overnight. activation, % at 15.6 µM. 350,000 compounds, 0.21% hits;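 active = every replicate reaching activation of at least 50%, whatever the mean replicate activation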;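 note: hits raise the AlphaScreen acetylation signal above neutral controls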
#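 System: flag-PGC1a/GCN5 U2OS cells / Input: 7000 cells/well / Compound: single test concentration per compound / Incubation: overnight compound treatment, 37 °C / Technique: AlphaScreen on lysates with anti-acetyl-lysine antibody, acceptor and donor beads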
# * marks the source's active call; other numbers are inactive results.
SMILES,PGC1a acetyl up
COc1ccc2c(c1)CCc1c(C(=O)NCCCn3ccnc3)noc1-2,-40.5
C[C@H]1CN([C@@H](C)CO)C(=O)CCCn2nncc2CO[C@@H]1CN(C)C(=O)c1ccc(N2CCN(C)CC2)cc1,-55.6
Cc1cc(C)nc(SCC(=O)OCN2C(=O)c3ccccc3C2=O)n1,67.1*
C[C@H]1CN([C@@H](C)CO)C(=O)c2cccc(NC(=O)Nc3ccc(C(F)(F)F)cc3)c2O[C@H]1CN(C)C(=O)Nc1cccc2ccccc12,-47.1
CCCCOc1ccc(CNC(=O)NS(=O)(=O)c2ccc(OCC(C)C)cc2)cc1,-48.9
COc1cc(C(=O)O)ccc1Cl,-48.1
C[C@@H]1CN([C@H](C)CO)C(=O)CCCn2cc(nn2)CO[C@@H]1CN(C)C(=O)NC1CCCC1,-45.7
CSc1nc2nccc(/C=C\c3ccccc3)n2n1,-49.5
CC(=O)N(Cc1ccc(F)cc1)C1=C(NCCc2ccccc2)C(=O)c2ccccc2C1=O,-84.3
CC/C(CC(C)(C)c1ccccc1)=N\O,55.8*
O=C(C[C@@H]1C=C[C@@H](NC(=O)Nc2ccc(C(F)(F)F)cc2)[C@H](CO)O1)NCc1ccccn1,-43.5
COc1cc(CN2C[C@@H]3N[C@H](C2)C3c2ccc(-c3cccc(OC)c3)cc2)cc(OC)c1 (stereo not given in full),69.1*
O=C(c1ccc([N+](=O)[O-])s1)N1CCc2ccccc2C1,-46.8
Cc1ccc(NC(=O)Cn2ncc(Cl)c(Cl)c2=O)cc1S(=O)(=O)N1CCCCC1,90.3*
COc1ccc(-c2noc(CCC(=O)N3CCN(c4cccc(C)c4C)CC3)n2)cc1,-43.5
C[C@@H]1CN([C@H](C)CO)C(=O)c2cccc(NC(=O)c3nc4ccccc4s3)c2O[C@@H]1CN(C)CC1CCCCC1,-59.1
CC(c1ccccc1)C1CC(=O)N(c2ccc([N+](=O)[O-])cc2)C1=O (stereo not given),-40.9
C[C@H](CO)N1C[C@H](C)[C@@H](CN(C)CC2CCCCC2)Oc2c(NC(=O)c3nc4ccccc4s3)cccc2C1=O,-54.8
Cc1c(CCOC(=O)CC23CC4CC(CC(C4)C2)C3)sc[n+]1Cc1ccccc1,60.9*
C=CCOC(=O)C1=C(C)NC(SCC)=C(C#N)C1c1ccc(Cl)cc1 (stereo not given),-44.7
COc1ccc(C2CCc3cc4c(cc3C2=NOC(C)=O)OCO4)cc1OC (stereo not given),56.2*
O=C(CC1CC1)N[C@@H]1CC[C@H](CCNS(=O)(=O)c2ccc(Cl)cc2)O[C@H]1CO,-64.5
CC(=O)N(c1ccccc1)c1nnc(-c2cnc(C)cn2)s1,-58.0
CCOc1ccc2nnc(-c3ccc(Br)cc3)n2n1,51.6*
O=C(Nc1cccc(F)c1)N1C[C@@H]2N[C@H](C1)C2c1ccc(-c2ccc(F)cc2)cc1 (stereo not given in full),73.3*
SMILES,PGC1a acetyl up
COc1cccc2cc(C(C)N(CCCN3CCOCC3)C(=S)Nc3cc(C)ccc3C)oc12 (stereo not given),-43.8
O=C(C[C@@H]1C[C@@H]2c3cc(NC(=O)C4CCC4)ccc3O[C@@H]2[C@@H](CO)O1)NCc1ccc(-c2ccccc2)cc1,-79.9
COc1ccc(S(=O)(=O)N2CCCCN3[C@@H](CO)[C@@H](c4ccc(C5=CCCCC5)cc4)[C@@H]3C2)cc1,57.3*
N#CC1=C(N)Oc2c(ccc3ccccc23)C1c1ccsc1 (stereo not given),56.7*
N#Cc1cccc(C#N)c1NCC1CCCO1 (stereo not given),-43.0
C[C@@H]1CN([C@@H](C)CO)C(=O)CCCn2cc(nn2)CO[C@H]1CN(C)C(=O)Cc1ccccc1,-56.4
O=C(Cc1ccccn1)N[C@@H]1CC[C@@H](CCn2cc(-c3ccccc3)nn2)O[C@H]1CO,133.0*
CCc1nnc(NC(=O)Cc2ccc(S(=O)(=O)N3CCCCC3)cc2)s1,64.9*
COc1ccc(F)cc1CN1CCN(CC(=O)N2CCc3ccccc32)CC1,-43.9
Clc1ccccc1CN1CCSCC1,-47.1
CCCC(=O)C1=C(O)C(C(=O)OC)C(C)(C)CC1=Nc1ccc(OC)cc1 (stereo not given),-46.2
CC(C)(C)NS(=O)(=O)c1ccc(-c2csnn2)s1,-60.6
CC1=C(C(=O)OC(C)(C)C)C(c2ccc3ccccc3c2)NC(=O)N1C (stereo not given),-65.5
CCn1c2ccccc2c2cc(/C=N/n3cn[nH]c3=S)ccc21,-41.6
O=C(Cc1ccccn1)N[C@H]1CC[C@H](CCn2cc(-c3ccccc3)nn2)O[C@@H]1CO,76.4*
N#Cc1cccc(-c2ccc(C3[C@@H]4CN(Cc5ccccc5F)C[C@H]3N4)cc2)c1 (stereo not given in full),-47.6
CN(C)C(=O)c1ccc(-c2ccc([C@@H]3[C@H]4CN(C(=O)CC5CC5)CC(=O)N4[C@H]3CO)cc2)cc1,-47.4
CC(=O)OC[C@]12CC[C@H]3[C@@](C)(CC[C@H]4C(C)(C)CCC[C@]34C)[C@@H]1CC(C1=CC(=O)OC1O)O2 (stereo not given in full),-86.5
CCOC(=O)C1=C(C)N=c2s/c(=C\c3cccc(OCC(=O)O)c3)c(=O)n2C1c1ccccc1OC (stereo not given),-54.9
CC(C)(C)c1ccc(C(=O)NCCN2CCOCC2)cc1,-64.8
Cc1cccc(N(CC(=O)NC(C)(C)C)C(=O)CNC(=O)c2cccs2)c1,-47.4
CCC(=O)NC(c1cccs1)c1ccc2cccnc2c1O (stereo not given),-47.4
COCC(=O)N1CC(=O)N2[C@@H](CO)[C@H](c3ccc(-c4ccncc4)cc3)[C@@H]2C1,-102.2
Cn1cc([N+](=O)[O-])c(C(=O)Nc2nc(-c3ccc(Cl)cc3)cs2)n1,-62.9
Nc1ccc2c(c1)C(=O)C(=O)c1ccccc1-2,-106.9
SMILES,PGC1a acetyl up
O=CNc1ccc2c(c1)Cc1cc([N+](=O)[O-])ccc1-2,54.4*
COc1ccc(C(=O)OCC(=O)NCc2ccc3c(c2)OCO3)cc1[N+](=O)[O-],-45.6
CC(=O)c1c(N2CCOCC2)nc(=O)n(-c2ccccc2)c1C,-44.3
Cc1cc(C)n2c(SCC(=O)NCc3ccco3)nnc2n1,62.5*
O=C(Cc1ccccn1)NCC[C@H]1CC[C@H](NC(=O)Nc2ccc(C(F)(F)F)cc2)[C@H](CO)O1,-48.1
C[C@@H]1CN([C@H](C)CO)C(=O)c2cc(/C=C/c3ccccc3)cnc2O[C@@H]1CN(C)Cc1cccnc1,-64.7
CC1=C(Cl)C2=NS(=O)(=O)CCN2C=C1Cl,-47.5
O=C(OCc1ccccc1)N1CCC2CC1c1cc(-c3ccc(F)cc3)ccc12 (stereo not given),-62.8
COc1cccc(-n2nnnc2S(C)(=O)=O)c1,200.4*
O=C(N/N=C/c1ccccc1C(=O)O)c1cccc(S(=O)(=O)Nc2cc(Cl)ccc2Cl)c1,-46.8
COc1cc(CN2CC3(CCN(S(=O)(=O)c4cccs4)CC3)c3c(n(C)c4cc(OC)ccc34)[C@H]2CO)cc(OC)c1,63.4*
C[C@H]1CN([C@@H](C)CO)S(=O)(=O)c2ccc(C#CC3CCCCC3)cc2O[C@@H]1CN(C)Cc1cccnc1,-63.9
CN(C[C@H]1N[C@@H](CO)[C@@H]1c1ccc(C2=CCCC2)cc1)C(=O)c1cccc(F)c1,-76.2
O=C(C[C@H]1C[C@H]2c3cc(NC(=O)C4CCC4)ccc3O[C@H]2[C@H](CO)O1)NCc1ccc(-c2ccccc2)cc1,-63.6
O=C(C[C@H]1CC[C@@H]2[C@H](COC[C@@H](O)CN2S(=O)(=O)c2ccc(F)cc2)O1)NCCN1CCCCC1,-47.4
CCC(CC)NC(=O)Cc1ccc(S(=O)(=O)N2CCOCC2)s1,52.4*
c1ccc(N2CCN(c3ccccc3)C2c2ccncc2)cc1,-91.3
